Assays:
[1] = test system: MDA-MB-231; experiment: Growth inhibition of human MDA-MB-231 cells at 10 uM after 72 hrs by luminescence assay; format: functional; settings: MDA-MB-231, 72 h
[2] = target: T1, cGMP-specific 3',5'-cyclic phosphodiesterase (Homo sapiens, UniProt O76074); experiment: Inhibition of human recombinant PDE5 at 10 uM after 30 mins by fluorescence polarization assay
[3] = target: T1, cGMP-specific 3',5'-cyclic phosphodiesterase; experiment: Inhibition of human recombinant PDE5 after 30 mins by fluorescence polarization assay
Procedure, shortened: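 Recombinant human PDE5A at 12.5 units/mL was preincubated 30 min with compound or vehicle. Then 50 nM TAMRA-cGMP was added and the mix incubated 1.5 h at 30 °C. IMAP binding reagent was added for 30 min at 30 °C and fluorescence polarization read. IC50 came from a 10-concentration series in quadruplicate, fitted to a four-parameter logistic.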

[4] = target: T1, cGMP-specific 3',5'-cyclic phosphodiesterase; experiment: Inhibition of human recombinant PDE5A-mediated hydrolysis of cGMP after 30 mins by fluorescence polarization assay
[5] = target: T2, cGMP-inhibited 3',5'-cyclic phosphodiesterase 3B (Homo sapiens, UniProt Q13370); experiment: Inhibition of human recombinant PDE3B-mediated hydrolysis of cAMP after 30 mins by fluorescence polarization assay
Procedure, shortened: (§1)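 Recombinant human enzyme levels were PDE3B 10 units/mL, PDE4B 400 units/mL and PDE11A 50 units/mL. Enzyme was preincubated with compound or vehicle for 30 min. Substrate was then added: 50 nM TAMRA-cGMP and/or 50 nM fluorescein-cAMP. Reactions ran 1.5 h at 30 °C, followed by IMAP binding reagent for 30 min at 30 °C. Fluorescence polarization was read. IC50 came from a 10-concentration series in quadruplicate, fitted to a four-parameter logistic.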

[6] = target: T2, cGMP-inhibited 3',5'-cyclic phosphodiesterase 3B; experiment: Inhibition of human recombinant PDE3B-mediated hydrolysis of cGMP after 30 mins by fluorescence polarization assay; procedure, shortened: as §1
[7] = target: 3',5'-cyclic-AMP phosphodiesterase 4B (Homo sapiens, UniProt Q07343); experiment: Inhibition of human recombinant PDE4B-mediated hydrolysis of cAMP after 30 mins by fluorescence polarization assay
Procedure, shortened: as §1, with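 “fluorescein-cAMP.” for “fluorescein-cAMP. Reactions ran 1.5 h at 30 °C, followed by IMAP binding reagent for 30 min at 30 °C.”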

[8] = target: T3, Dual 3',5'-cyclic-AMP and -GMP phosphodiesterase 11A (Homo sapiens, UniProt Q9HCR9); experiment: Inhibition of human recombinant PDE11A-mediated hydrolysis of cAMP after 30 mins by fluorescence polarization assay
Procedure, shortened: as §1, with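 “fluorescein-cAMP.” for “fluorescein-cAMP. Reactions ran 1.5 h at 30 °C, followed by IMAP binding reagent for 30 min at 30 °C.”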

[9] = target: T3, Dual 3',5'-cyclic-AMP and -GMP phosphodiesterase 11A; experiment: Inhibition of human recombinant PDE11A-mediated hydrolysis of cGMP after 30 mins by fluorescence polarization assay
Procedure, shortened: as §1, with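 “fluorescein-cAMP.” for “fluorescein-cAMP. Reactions ran 1.5 h at 30 °C, followed by IMAP binding reagent for 30 min at 30 °C.”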

[10] = test system: MDA-MB-231; experiment: Growth inhibition of human MDA-MB-231 cells after 72 hrs by luminescence assay; format: functional, cell-based; settings: MDA-MB-231, 72 h
Procedure, shortened: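 MDA-MB-231 cells grown in RPMI 1640 with 5% FBS, 2 mM glutamine and antibiotics at 37 °C, 5% CO2. Cells were harvested at 70–90% confluence, used only if viability >95%, and seeded at 5000 cells/well. Dosing followed 18–24 h later, with final DMSO 0.1%. Viability was read after 72 h by CellTiter-Glo luminescence. IC50 came from eight concentrations in quadruplicate, fitted to a four-parameter logistic.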

3',5'-cyclic-AMP phosphodiesterase 4B, sequence (Q07343 whole entry): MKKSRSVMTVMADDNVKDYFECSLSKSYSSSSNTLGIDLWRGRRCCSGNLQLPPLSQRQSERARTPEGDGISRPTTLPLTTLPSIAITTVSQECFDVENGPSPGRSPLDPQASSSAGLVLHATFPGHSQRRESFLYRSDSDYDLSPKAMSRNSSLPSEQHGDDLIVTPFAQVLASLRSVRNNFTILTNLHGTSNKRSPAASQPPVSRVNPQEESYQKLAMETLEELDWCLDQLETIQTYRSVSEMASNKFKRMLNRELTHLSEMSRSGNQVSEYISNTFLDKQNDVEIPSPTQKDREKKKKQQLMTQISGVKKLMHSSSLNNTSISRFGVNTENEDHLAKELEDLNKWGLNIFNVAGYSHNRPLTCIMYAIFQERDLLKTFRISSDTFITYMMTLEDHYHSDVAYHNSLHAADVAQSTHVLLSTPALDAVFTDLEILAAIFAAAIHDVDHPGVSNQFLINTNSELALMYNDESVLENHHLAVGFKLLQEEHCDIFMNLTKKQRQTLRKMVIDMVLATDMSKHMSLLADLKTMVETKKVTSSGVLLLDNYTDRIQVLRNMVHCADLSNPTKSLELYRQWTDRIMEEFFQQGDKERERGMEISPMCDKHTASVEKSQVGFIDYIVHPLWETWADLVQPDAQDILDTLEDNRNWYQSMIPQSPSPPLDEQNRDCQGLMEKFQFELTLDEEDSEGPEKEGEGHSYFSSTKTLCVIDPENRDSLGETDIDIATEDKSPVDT
T2 sequence (Q13370 whole entry): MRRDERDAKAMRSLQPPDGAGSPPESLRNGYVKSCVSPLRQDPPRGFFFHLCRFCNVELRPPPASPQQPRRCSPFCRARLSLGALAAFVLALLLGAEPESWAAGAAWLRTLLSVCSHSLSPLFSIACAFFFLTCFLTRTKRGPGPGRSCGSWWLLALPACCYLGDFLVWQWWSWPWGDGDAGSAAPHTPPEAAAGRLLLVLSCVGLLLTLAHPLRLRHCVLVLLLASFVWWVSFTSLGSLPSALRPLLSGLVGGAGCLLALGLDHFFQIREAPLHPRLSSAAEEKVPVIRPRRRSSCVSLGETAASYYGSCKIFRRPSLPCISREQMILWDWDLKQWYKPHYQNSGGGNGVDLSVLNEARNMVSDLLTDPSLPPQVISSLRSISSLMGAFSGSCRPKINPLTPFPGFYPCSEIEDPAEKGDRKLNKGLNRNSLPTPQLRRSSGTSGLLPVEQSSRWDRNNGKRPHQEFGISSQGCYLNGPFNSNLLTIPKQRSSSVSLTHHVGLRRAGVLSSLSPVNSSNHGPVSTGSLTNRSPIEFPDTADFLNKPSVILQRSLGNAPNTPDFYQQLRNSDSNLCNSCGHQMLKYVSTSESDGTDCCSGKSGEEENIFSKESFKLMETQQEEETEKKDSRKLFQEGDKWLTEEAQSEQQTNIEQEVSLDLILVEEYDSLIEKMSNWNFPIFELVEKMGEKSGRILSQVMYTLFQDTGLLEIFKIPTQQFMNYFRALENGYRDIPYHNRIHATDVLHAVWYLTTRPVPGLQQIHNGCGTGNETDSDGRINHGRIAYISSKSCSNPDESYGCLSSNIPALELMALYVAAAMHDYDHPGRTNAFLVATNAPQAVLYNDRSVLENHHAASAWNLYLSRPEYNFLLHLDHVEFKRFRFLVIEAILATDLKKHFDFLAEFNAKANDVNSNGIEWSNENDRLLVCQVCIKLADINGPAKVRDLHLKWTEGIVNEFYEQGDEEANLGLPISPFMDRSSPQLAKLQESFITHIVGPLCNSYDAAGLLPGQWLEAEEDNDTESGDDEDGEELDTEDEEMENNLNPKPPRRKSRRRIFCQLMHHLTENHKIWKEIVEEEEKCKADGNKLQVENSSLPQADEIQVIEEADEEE
T3 sequence (Q9HCR9 whole entry): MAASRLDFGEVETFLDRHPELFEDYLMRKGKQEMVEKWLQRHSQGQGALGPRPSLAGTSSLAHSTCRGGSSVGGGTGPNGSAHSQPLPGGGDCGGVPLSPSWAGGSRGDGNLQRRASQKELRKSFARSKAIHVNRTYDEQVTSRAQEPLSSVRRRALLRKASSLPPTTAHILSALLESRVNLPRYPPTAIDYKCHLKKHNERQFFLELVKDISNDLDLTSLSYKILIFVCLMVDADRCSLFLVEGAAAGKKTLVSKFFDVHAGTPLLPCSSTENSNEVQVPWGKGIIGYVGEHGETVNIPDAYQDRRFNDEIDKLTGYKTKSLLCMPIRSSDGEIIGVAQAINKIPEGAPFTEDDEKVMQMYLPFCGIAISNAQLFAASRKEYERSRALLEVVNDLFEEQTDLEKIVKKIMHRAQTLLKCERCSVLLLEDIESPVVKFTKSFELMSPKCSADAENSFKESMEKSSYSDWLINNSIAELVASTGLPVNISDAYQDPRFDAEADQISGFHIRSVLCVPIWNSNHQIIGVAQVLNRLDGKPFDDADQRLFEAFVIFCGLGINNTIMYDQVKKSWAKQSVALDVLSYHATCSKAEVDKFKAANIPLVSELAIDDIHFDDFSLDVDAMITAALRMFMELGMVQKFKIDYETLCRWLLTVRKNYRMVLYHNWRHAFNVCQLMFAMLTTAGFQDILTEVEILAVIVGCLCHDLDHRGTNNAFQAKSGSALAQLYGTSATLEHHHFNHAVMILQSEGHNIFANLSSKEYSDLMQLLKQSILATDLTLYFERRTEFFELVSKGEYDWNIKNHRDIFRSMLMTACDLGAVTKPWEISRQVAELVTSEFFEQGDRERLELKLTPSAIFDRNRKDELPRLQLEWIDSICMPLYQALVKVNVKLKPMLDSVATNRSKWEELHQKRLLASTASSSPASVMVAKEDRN

| SMILES | inhibition [2] | IC50 [3] | IC50 [4] | IC50 [5] | IC50 [6] | IC50 [7] | IC50 [8] | IC50 [9] | IC50 [10] | inhibition at 10 µM [1] |
| --- | --- | --- | --- | --- | --- | --- | --- | --- | --- | --- |
| CN1CC(=O)N2[C@@H](c3ccc(Cl)cc3Cl)c3[nH]c4ccccc4c3C[C@H]2C1=O | 82% | 850 nM | – | – | – | – | – | – | 7100 nM | 70% |
| CN1CC(=O)N2[C@@H](c3ccc(Cl)cc3Cl)c3[nH]c4ccccc4c3C[C@@H]2C1=O | 90% | 1200 nM | – | – | – | – | – | – | 3260 nM | 65% |
| CCCCN1CC(=O)N2[C@@H](c3ccc(Cl)cc3Cl)c3[nH]c4ccccc4c3C[C@H]2C1=O | 78% | 4460 nM | – | – | – | – | – | – | 3280 nM | 82% |
| CC(C)(C)N1C(=O)[C@H]2Cc3c([nH]c4ccccc34)[C@@H](c3ccc(Cl)cc3Cl)N2C1=O | 80% | 590 nM | – | – | – | – | – | – | 2260 nM | 68% |
| CN1CC(=O)N2[C@H](c3ccc4c(c3)OCO4)c3[nH]c4ccccc4c3C[C@@H]2C1=O | – | – | – | > 50000 nM | > 50000 nM | – | – | – | – | – |
| CC(C)(C)N1C(=O)[C@@H]2Cc3c([nH]c4ccccc34)[C@H](c3ccc(Cl)c(Cl)c3)N2C1=O | 80% | 2310 nM | – | – | – | – | – | – | 1430 nM | 70% |
| CC(C)(C)N1C(=O)[C@H]2Cc3c([nH]c4ccccc34)[C@@H](c3ccc(Cl)c(Cl)c3)N2C1=O | 82% | 1870 nM | – | – | – | – | – | – | 3250 nM | 99% |

Second part, led by results:

| inhibition [2] | IC50 [3] | IC50 [4] | IC50 [5] | IC50 [6] | IC50 [7] | IC50 [8] | IC50 [9] | IC50 [10] | SMILES | inhibition at 10 µM [1] |
| --- | --- | --- | --- | --- | --- | --- | --- | --- | --- | --- |
| 95% | 10 nM | 10 nM | > 50000 nM | > 50000 nM | 34000 nM | 2000 nM | 310 nM | – | CCN1C(=O)[C@H]2Cc3c([nH]c4ccccc34)[C@@H](c3ccc(Cl)cc3Cl)N2C1=O | 39% |
| 91% | 2 nM | 2 nM | > 50000 nM | > 50000 nM | > 50000 nM | 104 nM | 11 nM | – | CCN1CC(=O)N2[C@H](c3ccc(Cl)cc3Cl)c3[nH]c4ccccc4c3C[C@@H]2C1=O | 30% |
| 90% | 260 nM | – | – | – | – | – | – | 1540 nM | CCN1CC(=O)N2[C@@H](c3ccc(Cl)cc3Cl)c3[nH]c4ccccc4c3C[C@@H]2C1=O | 66% |
| 95% | 7 nM | 7 nM | > 50000 nM | > 50000 nM | 3600 nM | 13000 nM | 1500 nM | 5370 nM | CCN1C(=O)[C@@H]2Cc3c([nH]c4ccccc34)[C@@H](c3ccc(Cl)cc3Cl)N2C1=O | 68% |
| 95% | 70 nM | – | – | – | – | – | – | 1260 nM | CC(C)(C)N1C(=O)[C@@H]2Cc3c([nH]c4ccccc34)[C@@H](c3ccc(Cl)cc3Cl)N2C1=O | 69% |
| 73% | 1480 nM | – | – | – | – | – | – | 640 nM | CC(C)(C)N1C(=O)[C@H]2Cc3c([nH]c4ccccc34)[C@H](c3ccc(Cl)cc3Cl)N2C1=O | 65% |
